NPY Y1 blocker = NPY-Y1 (human) receptor antagonism | P25929 | HEK293-CNG Y1 cells, membrane potential fluorescence; NPY at EC95, then isoproterenol | inhibition, % at 3.6 µM | hit rate 1% among 200,000 | AID 1040;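 active means inhibition above the campaign mean inhibition of all tested compounds plus 3 SD, cut at about 20% in these data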
Target sequence (P25929 whole entry, looked up): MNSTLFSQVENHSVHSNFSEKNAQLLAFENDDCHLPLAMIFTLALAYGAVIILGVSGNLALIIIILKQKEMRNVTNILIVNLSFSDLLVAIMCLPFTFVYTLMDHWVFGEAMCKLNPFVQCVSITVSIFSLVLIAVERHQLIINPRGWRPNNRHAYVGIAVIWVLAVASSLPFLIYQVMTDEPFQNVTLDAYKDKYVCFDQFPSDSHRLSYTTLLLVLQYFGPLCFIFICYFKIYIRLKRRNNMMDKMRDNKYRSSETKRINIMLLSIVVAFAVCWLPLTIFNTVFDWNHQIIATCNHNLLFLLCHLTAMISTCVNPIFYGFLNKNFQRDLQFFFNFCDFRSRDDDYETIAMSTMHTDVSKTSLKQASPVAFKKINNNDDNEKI
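Material: HEK293 cells co-expressing NPY Y1 receptor and cyclic-nucleotide gated channel. Timing: compound incubation 1 h at room temperature, readout 45 min post-stimulation. Signal: fluorescence, membrane potential probe.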
NPY1 pot ag = human NPY-Y1 potentiation or agonism, primary screen; NPY-Y1 expressing cells, potentiator/agonist activation; AID 1304; activation, % at 3.6 µM; hit rate 0.37% among 220,000; in the data active means activation above about 33%, passing the limit was not always enough;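 further: cells stimulated with NPY at EC10 then isoproterenol at EC100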
NPY-Y2 antag = antagonists of human neuropeptide Y receptor Y2; P49146; NPY-Y2 expressing cells, antagonist mode; inhibition, % at 2.7 µM; hit rate 0.99% among 140,000; AID 793; in the data active means inhibition above about 17%
NPY-Y2 PAM-ag = human NPY-Y2 potentiation or agonism, primary screen | hit rate 0.45% among 220,000 | P49146 | activation, % at 3.6 µM | cells expressing NPY-Y2, potentiator/agonist read-out; in the data active means activation above about 27%;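 further: cells stimulated with NPY near EC25 plus isoproterenol at EC100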
Large screens that a line does not name were inactive. The list is not random: actives were taken first. Their share in the collection is about 1.8%.

CC1(C)CC(C(CCN(Cc2ccccc2)C(=O)c2ccco2)c2ccc(F)cc2)CCO1 (stereo not given)	NPY Y1 blocker 29, NPY-Y2 antag 33
COc1ccc(NC(=O)C2CCN(S(=O)(=O)c3ccc(Br)s3)CC2)cc1OC	none
CCOC(=O)c1ccc(N2C(=O)c3n[nH]c(C)c3C2c2cccnc2)cc1 (stereo not given)	none
c1ccc(Nc2nc(-c3ccncc3)cs2)cc1	NPY1 pot ag 57.9, NPY-Y2 PAM-ag 43.7
COc1cc(NC(=O)c2cnn3c(C(F)F)cc(C4CC4)nc23)c(OC)cc1Cl	none (no result: NPY-Y2 antag)
Cc1ccc(-c2nc3ncccc3o2)cc1NC(=O)c1cc2ccccc2o1	NPY Y1 blocker 22.2, NPY-Y2 antag 19.7
CCCN(Cc1cc2cc(C)ccc2[nH]c1=O)C(=O)c1cccc([N+](=O)[O-])c1	none (no result: NPY Y1 blocker, NPY-Y2 antag)
O=C(NC1CCCCCCC1)C1c2ccccc2C(=O)N1Cc1ccco1 (stereo not given)	none
Cc1noc(C)c1C(=O)N1CC(C)OC(C)C1 (stereo not given)	none
COc1ccc2c(c1)-c1c(sn(-c3ccc(OC)c(OC)c3)c1=S)C(C)(C)N2	NPY1 pot ag 52.9, NPY-Y2 PAM-ag 38.1
COC(=O)c1c(C)[nH]c(C)c1-c1ccccc1Cl	none
O=S(=O)(c1ccccc1)c1ncc(C(F)(F)F)cc1Cl	none (no result: NPY-Y2 antag)
COC(=O)C(C)N(C(=O)c1ccc(Cl)cc1)c1c(C)cccc1C (stereo not given)	none
CC(=O)c1sc(NC(=O)c2ccc(Cn3cc(Br)cn3)o2)nc1C	NPY1 pot ag 46, NPY-Y2 PAM-ag 48
C=CCc1ccccc1OCC(=O)N/N=C/c1ccc(OC(C)=O)cc1OC(C)=O	none
CC(C)Cc1nc2oc3c(N4CCN(CCO)CC4)ncnc3c2c2c1CCCC2	NPY-Y2 antag 17
O=C(Nc1ccc(CN2CCCCC2)cc1)c1cc(Br)ccc1Cl	none (no result: NPY-Y2 antag)
Cc1cccc(C)c1NC(=O)CN(C)CC(=O)Nc1ccccc1Oc1ccccc1	NPY Y1 blocker 21.0 (no result: NPY-Y2 antag)
CCC(=O)N=c1ccn(C2=Nc3ccccc3NC2=C(C#N)C#N)cc1	none (no result: NPY Y1 blocker, NPY-Y2 antag)
Brc1ccc(-c2csc(/N=C/N3CCOCC3)n2)cc1	NPY Y1 blocker 35
CCCCCCCSc1nnc(N)s1	none (no result: NPY Y1 blocker, NPY-Y2 antag)
C=CC[n+]1c(-c2ccc(OCC)cc2)csc1NNC(=O)Nc1ccccc1	NPY1 pot ag 94.6, NPY-Y2 PAM-ag 80.8
COC(=O)[C@@H]1C(c2c(OC)cc(OC)cc2OC)=NO[C@H]1C(=O)OC	NPY1 pot ag 55.9, NPY-Y2 PAM-ag 42.1
O=C(CCCn1c(=S)[nH]c2ccsc2c1=O)Nc1ccc2c(c1)OCCO2	none (no result: NPY-Y2 antag)
O=C1C(NS(=O)(=O)c2cccs2)=C(N2CCN(Cc3ccccc3)CC2)C(=O)c2ccccc21	NPY1 pot ag 59.6, NPY-Y2 PAM-ag 39.7 (no result: NPY Y1 blocker, NPY-Y2 antag)
O=C(Nc1ncc2c(n1)-c1ccccc1CC2)c1cccc(Cl)c1	NPY Y1 blocker 34, NPY-Y2 antag 25
CCOC(=O)CSc1ccc(C(=O)Nc2ccc(Cl)cc2)cn1	none (no result: NPY-Y2 antag)
O=C(Nc1ccc(CN2CCCCC2)cc1)c1cccc(Br)c1	NPY1 pot ag 43, NPY-Y2 PAM-ag 56
COc1ccc(OCC(=O)N2CCN(c3cccc(C(F)(F)F)c3)CC2)cc1	NPY1 pot ag 71.8, NPY-Y2 PAM-ag 99.8
Cc1noc(C)c1CSc1nc2ccccc2c(=O)n1-c1ccc(Cl)cc1	NPY Y1 blocker 28, NPY-Y2 antag 32
Cc1nc2sccn2c(=O)c1CCN1CCC(=C(c2ccc(F)cc2)c2ccc(F)cc2)CC1	NPY Y1 blocker 29, NPY-Y2 antag 39
COC(CNc1ccc([N+](=O)[O-])c(NCC(OC)OC)c1C#N)OC	none (no result: NPY Y1 blocker, NPY-Y2 antag)
COc1ccc(NC(=O)COC(=O)c2c3c(nc4ccccc24)CCCC3)cc1Cl	NPY Y1 blocker 24, NPY-Y2 antag 19
COc1ccc(C(C(=O)NC2CCCC2)N(Cc2ccccc2)C(=O)c2nsc(Cl)c2Cl)cc1 (stereo not given)	NPY Y1 blocker 36, NPY-Y2 antag 28
CC1(C)Cc2nc(-c3ccccc3)nc(SCC(O)CO)c2CO1 (stereo not given)	none (no result: NPY Y1 blocker, NPY-Y2 antag)
O=C(Nc1cc(C(F)(F)F)ccc1N1CCOCC1)C1Cc2ccccc2CN1C(=O)c1ccco1 (stereo not given)	NPY Y1 blocker 25.6, NPY-Y2 antag 19.1
COc1ccccc1-n1cc(CN2CCN(C3CCCCC3)C(CCO)C2)cn1 (stereo not given)	none (no result: NPY-Y2 antag)
O=S(=O)(Nc1ncnc2sc3c(c12)CCC3)c1ccc(Cl)s1	NPY1 pot ag 51.9, NPY-Y2 PAM-ag 46.1
CN(c1cccc(NC(=O)c2cccc([N+](=O)[O-])c2)c1)S(C)(=O)=O	none (no result: NPY-Y2 antag)
COc1ccc(OC(C)C(=O)N2CCCc3ccccc32)cc1 (stereo not given)	none (no result: NPY-Y2 antag)
CCOc1ccccc1N1CCN(C2=C(NS(=O)(=O)c3cccs3)C(=O)c3ccccc3C2=O)CC1	NPY1 pot ag 50.3, NPY-Y2 PAM-ag 42.8
NC(=O)COC(=O)CC12CC3CC(CC(Br)(C3)C1)C2	none (no result: NPY-Y2 antag)
CC1CCN(C(=S)c2cn(Cc3ccccc3F)c3ccccc23)CC1	NPY Y1 blocker 45.1, NPY-Y2 antag 28.8
CCOC(=O)c1ccc(NC(=O)CCC(CC)C(=O)O)cc1 (stereo not given)	none
CCCNCC(O)COc1ccccc1C(=O)CCc1ccccc1 (stereo not given)	NPY1 pot ag 99, NPY-Y2 PAM-ag 87
Cc1cc(C)cc(NC(=O)Nc2ccc(-n3ccc(C(F)(F)F)n3)cc2)c1	none (no result: NPY Y1 blocker, NPY-Y2 antag)
CCOC(=O)c1c(-c2ccc(C)o2)csc1NC(=O)CN1CCOCC1	none
CCOC(=O)c1c(C)n(C)c2ccc(O)c(CN(CC)CC)c12	NPY1 pot ag 70, NPY-Y2 PAM-ag 60
CC1CC(C)CN(C(=O)c2ccccc2Nc2ccc(SC(F)F)cc2)C1 (stereo not given)	none
O=C(CN1CCN(Cc2ccc(Cl)cc2)CC1)N/N=C/c1ccccc1F	none (no result: NPY Y1 blocker, NPY-Y2 antag)
CCOC(=O)c1oc2cccc(OCC(O)CNC(C)C)c2c1C (stereo not given)	NPY1 pot ag 111, NPY-Y2 PAM-ag 105
O=C(COc1ccc(/C=N/NS(=O)(=O)c2ccccc2)cc1)Nc1cccc(Cl)c1	NPY Y1 blocker 42.9, NPY-Y2 antag 17.5
CN1CCN(c2ccccc2NC(=O)Cc2ccc(Cl)cc2)CC1	NPY Y1 blocker 22.7, NPY-Y2 antag 24.0
O=C(C1CCN(Cc2ccc(F)cc2)CC1)N(CCO)Cc1ccccc1	none
O=C(O)CCCNc1ccc([N+](=O)[O-])c(NCCCC(=O)O)n1	none (no result: NPY-Y2 antag)
Cc1nc(-c2ccccc2)sc1C(=O)CSc1ccccc1	NPY Y1 blocker 21, NPY-Y2 antag 24
COc1ccc(CNc2nc(SCC(=O)NCc3ccco3)nc3ccccc23)cc1	NPY Y1 blocker 30.2, NPY-Y2 antag 49.5
O=C(C1CCN(Cc2ccc(F)cc2)CC1)N(CCc1ccccc1)Cc1ccccc1	NPY Y1 blocker 21.3, NPY-Y2 antag 23.6
Cc1ccc2c(c1)c1c(n2CC(O)CNC(C)(C)C)CCCC1 (stereo not given)	NPY-Y2 PAM-ag 41.4
O=C(CCNC(=O)c1ccccc1Cl)Nc1ccc(Cl)c(C(F)(F)F)c1	none
COc1ccc(OC)c(S(=O)(=O)N2CCC(C(=O)Nc3ccccc3)CC2)c1	none (no result: NPY-Y2 antag)
CN(C)CCNC(=S)NC1CCCCC1	none (no result: NPY-Y2 antag)
CCc1ccc(-c2nc(CN3CCC(C(=O)N4CCN(c5ccccc5)CC4)CC3)c(C)o2)cc1	NPY Y1 blocker 46.5, NPY-Y2 antag 31.1

Assay outcomes from PubChem BioAssay.
